# Source: ChEMBL document CHEMBL3407350, “Synthesis and anti-hepatitis B virus activity of C4 amide-substituted isosteviol derivatives” (Bioorg Med Chem, 2015)
# Activity calls are given as the source filed them. The rule behind the calls is not given here.
# Key:
# [1] = Upregulation of cytoplasmic IkappaBalpha level in human HuH7 cells transfected with pHBV1.2 at 1 to 10 ug/ml after 2 days by Western blotting analysis; type: functional, cell-based; details: Huh-7
# Method in brief: (§1)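 Huh7 transfected with pHBV1.2 for 2 days, treated 1, 5, 10 µg/ml for 2 further days; nuclear and cytoplasmic fractions by NE-PER; 25 µg protein immunoblotted for p65, p50, phospho-p65 (nuclear, PCNA control) and IκBα (cytoplasmic); three experiments.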
# [2] = Cytotoxicity against human HepG2(2.2.15) cells at >20 ug/ml after 3 days by MTS assay; type: cell-based; details: hepg2 2.2.15, 72 h
# Method in brief: (§2)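 Cytotoxicity by MTS: HepG2 2.2.15 cells seeded at 4×10^4 cells/ml for 24 h, exposed to serial dilutions 2.5–160 µg/ml for 3 days; four replicates, viability expressed relative to untreated control; TC50 as 50% cytotoxic concentration.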
# Hepatitis B virus [3] = experiment: Antiviral activity against HBV transfected in human HuH7 cells assessed as reduction in SHBsAg protein expression at 1 to 10 ug/ml after 2 days by immunoblot analysis relative to vehicle-treated control; type: functional, organism-based; details: Huh-7
# Method in brief: (§3)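 Huh7 transfected with pHBV1.2 (Lipofectamine 2000, 2 days), then treated 1, 5, 10 µg/ml for 2 days; whole-cell RIPA lysates, 25 µg protein per lane SDS-PAGE, PVDF immunoblot for LHBsAg, SHBsAg, HBcAg with ECL detection; α-tubulin loading control; compared with vehicle.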
# Huh-7 [4] = experiment: Antiviral activity against HBV infected in human HuH7 cells transfected with pHBV1.2/p65 expression plasmid at 10 ug/ml after 2 days by RT-PCR analysis; type: functional, cell-based
# Method in brief: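 Huh7 cells cotransfected with pHBV1.2 plus 0.5 or 2.5 µg pCMV-p65 (or empty vector) for 2 days, then exposed to 10 µg/ml for 2 more days; secreted viral particle DNA quantified by real-time PCR; n = 3.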
# Hepatitis B virus [5] = experiment: Antiviral activity against HBV transfected in human HuH7 cells assessed as reduction in HBcAg protein expression at 1 to 10 ug/ml after 2 days by immunoblot analysis relative to vehicle-treated control; type: functional, organism-based; details: Huh-7; method in brief: as §3
# [6] = Cytotoxicity against human HepG2(2.2.15) cells; type: cell-based; details: read-out: TC50 (the source's name); method in brief: as §2
# Hepatitis B virus [7] = experiment: Antiviral activity against HBV transfected in human HuH7 cells assessed as reduction in precore/pregenomic RNA level at 1 to 10 ug/ml after 2 days by Northern blot analysis; type: functional, organism-based; details: Huh-7
# Method in brief: (§4)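 pHBV1.2-transfected Huh7 (cotransfected pCMV-β for efficiency) treated 1, 5, 10 µg/ml for 2 days; 5 µg total RNA on 1.0% agarose, Northern blot with whole HBV genome probe; GAPDH RNA loading control, β-gal for transfection efficiency.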
# Hepatitis B virus [8] = experiment: Inhibition of Core promoter activity in HBV infected in human HuH7 cells transfected with pCore-Luc at 10 ug/ml after 24 hrs by luciferase reporter gene assay; type: functional, organism-based; details: Huh-7
# Method in brief: (§5)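 Huh7 seeded in 24-well plates 24 h, cotransfected with viral promoter-luciferase construct (Core, S, preS or X; 1 µg/well) plus pHBV1.2 and pRL-SV40 (0.02 µg/well) in serum-free DMEM 24 h; then 2% FBS medium ± 10 µg/ml; firefly normalized to Renilla; n = 3.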
# Huh-7 [9] = experiment: Inhibition of nuclear p65/p50 NF-kappaB protein expression in human HuH7 cells transfected with pHBV1.2 at 1 to 10 ug/ml after 2 days by Western blotting analysis; type: functional, cell-based; method in brief: as §1
# Hepatitis B virus [10] = experiment: Antiviral activity against HBV infected in human HepG2(2.2.15) cells assessed as inhibition of viral DNA replication; type: functional, organism-based
# Method in brief: (§6)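 Secreted virion DNA from HepG2 2.2.15 cells after 3 days of compound treatment; HBV DNA isolated from conditioned medium and quantified by SYBR Green real-time PCR (45 cycles, 95 °C 15 s / 58 °C 1 min); mean and SD, n = 3; IC50 as 50% inhibitory concentration.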
# [11] = Cytotoxicity against HBV-transfected human HuH7 cells up to 160 ug/ml after 3 days by MTS assay; type: cell-based; details: huh-7, 72 h
# Method in brief: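 Huh7 cells (DMEM, 10% FBS) transfected with HBV plasmid, seeded at 4×10^4 cells/ml for 24 h, treated with 2.5–160 µg/ml serial dilutions for 3 days; viability by MTS read-out, four replicates, relative to untreated control.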
# Hepatitis B virus [12] = experiment: Inhibition of NF-kappaB promoter activity in HBV infected in human HuH7 cells transfected with pNF-kappaB-Luc at 10 ug/ml after 24 hrs by luciferase reporter gene assay; type: functional, organism-based; details: Huh-7
# Method in brief: (§7)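 Huh7 in 24-well plates transfected with pAP1-, pAP2-, pNF-κB- or pISRE-Luc plus pRL-SV40 for 24 h, then treated ± 10 µg/ml; dual-luciferase read-out normalized to Renilla; mean and SD, n = 3.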
# [13] = Selectivity index, ratio of TC50 for human HepG2(2.2.15) cells to IC50 for HBV infected in human HepG2(2.2.15) cells assessed as inhibition of surface antigen secretion
# Method in brief: (§8)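 Selectivity index computed as TC50 (MTS, HepG2 2.2.15, 3 days) divided by IC50 for HBsAg, HBeAg or virion DNA inhibition in the same cell line.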
# Hepatitis B virus [14] = experiment: Inhibition of AP-2 promoter activity in HBV infected in human HuH7 cells transfected with pAP2-Luc at 10 ug/ml after 24 hrs by luciferase reporter gene assay; type: functional, organism-based; details: Huh-7; method in brief: as §7
# Hepatitis B virus [15] = experiment: Antiviral activity against HBV transfected in human HuH7 cells assessed as reduction in viral DNA replication after 2 days by Southern blot analysis; type: functional, organism-based; details: Huh-7
# Method in brief: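 Intracellular encapsidated HBV DNA from core particles of pHBV1.2-transfected Huh7 cells treated 2 days; 1.0% agarose, Southern blot with DIG-labeled full-length HBV probe; lamivudine-treated cells as comparison.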
# Hepatitis B virus [16] = experiment: Antiviral activity against HBV infected in human HepG2(2.2.15) cells assessed as inhibition of e antigen secretion by EIA; type: functional, organism-based
# Method in brief: (§9)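 HepG2 2.2.15 cells (HepG2 stably carrying a head-to-tail HBV DNA dimer; MEM, 10% FBS, 37 °C, 5% CO2) treated with compound for 3 days; conditioned medium assayed for secreted HBsAg and HBeAg by enzyme immunoassay; mean and SD, n = 3; IC50 taken as 50% inhibitory concentration.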
# Hepatitis B virus [17] = experiment: Reduction of S promoter activity in HBV infected in human HuH7 cells transfected with pS-Luc at 10 ug/ml after 24 hrs by luciferase reporter gene assay; type: functional, organism-based; details: Huh-7; method in brief: as §5
# Hepatitis B virus [18] = experiment: Antiviral activity against HBV transfected in human HuH7 cells assessed as reduction in LHBsAg protein expression at 1 to 10 ug/ml after 2 days by immunoblot analysis relative to vehicle-treated control; type: functional, organism-based; details: Huh-7; method in brief: as §3
# [19] = Selectivity index, ratio of TC50 for human HepG2(2.2.15) cells to IC50 for HBV infected in human HepG2(2.2.15) cells assessed as inhibition of viral DNA replication; method in brief: as §8
# Hepatitis B virus [20] = experiment: Upregulation of AP-1 promoter activity in HBV infected in human HuH7 cells transfected with pAP1-Luc at 10 ug/ml after 24 hrs by luciferase reporter gene assay; type: functional, organism-based; details: Huh-7; method in brief: as §7
# Huh-7 [21] = experiment: Reduction in NF-kappaB binding to consensus DNA-binding sequence in human HuH7 cells transfected with pHBV1.2 by ESMA analysis; type: functional, cell-based
# Hepatitis B virus [22] = experiment: Antiviral activity against HBV infected in human HepG2(2.2.15) cells assessed as inhibition of surface antigen secretion after 3 days by EIA; type: functional, organism-based; method in brief: as §9
# Huh-7 [23] = experiment: Reduction of phosphorylated p65 NF-kappaB level in human HuH7 cells transfected with pHBV1.2 at 1 to 10 ug/ml after 2 days by Western blotting analysis; type: functional, cell-based; method in brief: as §1
# Hepatitis B virus [24] = experiment: Antiviral activity against HBV transfected in human HuH7 cells assessed as reduction in major S/preS RNA level at 1 to 10 ug/ml after 2 days by Northern blot analysis; type: functional, organism-based; details: Huh-7; method in brief: as §4
# [25] = Selectivity index, ratio of TC50 for human HepG2(2.2.15) cells to IC50 for HBV infected in human HepG2(2.2.15) cells assessed as inhibition of e antigen secretion; method in brief: as §8
# Hepatitis B virus [26] = experiment: Inhibition of ISRE promoter activity in HBV infected in human HuH7 cells transfected with pISRE-Luc at 10 ug/ml after 24 hrs by luciferase reporter gene assay; type: functional, organism-based; details: Huh-7; method in brief: as §7
# Hepatitis B virus [27] = experiment: Antiviral activity against HBV infected in human HepG2(2.2.15) cells assessed as inhibition of surface antigen secretion by EIA; type: functional, organism-based; method in brief: as §9
# Hepatitis B virus [28] = experiment: Antiviral activity against HBV infected in human HepG2(2.2.15) cells assessed as inhibition of viral DNA replication by RT-PCR analysis; type: functional, organism-based; method in brief: as §6
# Hepatitis B virus [29] = experiment: Antiviral activity against HBV infected in human HepG2(2.2.15) cells assessed as inhibition of e antigen secretion after 3 days by EIA; type: functional, organism-based; method in brief: as §9
# Hepatitis B virus [30] = experiment: Reduction of preS promoter activity in HBV infected in human HuH7 cells transfected with pPreS-Luc at 10 ug/ml after 24 hrs by luciferase reporter gene assay; type: functional, organism-based; details: Huh-7; method in brief: as §5
smiles,measurement,setting,value
CCCC(=O)N[C@]1(C)CCC[C@@]2(C)[C@@H]3CC[C@@]4(C)C[C@]3(CC[C@@H]21)CC4=O,Activity,[1],Active
same,Activity,[2],Toxic
same,Activity,Hepatitis B virus [3],Active
same,Activity,Huh-7 [4],inactive
same,Activity,Hepatitis B virus [5],Active
same,CC50,[6],65.7 µg/mL
same,Activity,Hepatitis B virus [7],Active
same,inhibition,Hepatitis B virus [8],inactive
same,inhibition,Huh-7 [9],Active
same,IC50,Hepatitis B virus [10],5.76 µg/mL
same,Activity,[11],Non-toxic
same,inhibition,Hepatitis B virus [12],Active
same,Selectivity Index,[13],6.34
same,inhibition,Hepatitis B virus [14],inactive
same,Activity,Hepatitis B virus [15],Dose-dependent effect
same,IC50,Hepatitis B virus [16],11.2 µg/mL
same,Activity,Hepatitis B virus [17],Active
same,Activity,Hepatitis B virus [18],Active
same,Selectivity Index,[19],11.41
same,Activity,Hepatitis B virus [20],Active
same,Activity,Huh-7 [21],Dose-dependent effect
same,inhibition,Hepatitis B virus [22],Dose-dependent effect
same,Activity,Huh-7 [23],Active
same,Activity,Hepatitis B virus [24],Active
same,Selectivity Index,[25],5.89
same,inhibition,Hepatitis B virus [26],inactive
same,IC50,Hepatitis B virus [27],10.4 µg/mL
same,inhibition,Hepatitis B virus [28],Dose-dependent effect
same,inhibition,Hepatitis B virus [29],Dose-dependent effect
same,Activity,Hepatitis B virus [30],Active
O=c1[nH]cc(F)c(=O)[nH]1 [FLUOROURACIL],CC50,[6],6.12 µg/mL
C[C@@]12CC[C@@H]3[C@@](CC[C@H]4[C@@]3(C)CCC[C@@]4(C)NC(=O)c3ccc(Cl)cc3)(CC1=O)C2,CC50,[6],21.6 µg/mL
same,Selectivity Index,[13],1.04
same,IC50,Hepatitis B virus [27],20.8 µg/mL
C[C@@]12CC[C@@H]3[C@@](CC[C@H]4[C@@]3(C)CCC[C@@]4(C)NC(=O)c3ccccc3)(CC1=O)C2,CC50,[6],48.5 µg/mL
same,Selectivity Index,[13],1.36
same,IC50,Hepatitis B virus [27],35.6 µg/mL
COc1ccc(C(=O)N[C@]2(C)CCC[C@@]3(C)[C@@H]4CC[C@@]5(C)C[C@]4(CC[C@@H]32)CC5=O)cc1,CC50,[6],22.4 µg/mL
same,Selectivity Index,[13],1.2
same,IC50,Hepatitis B virus [27],18.8 µg/mL
CCC(=O)N[C@]1(C)CCC[C@@]2(C)[C@@H]3CC[C@@]4(C)C[C@]3(CC[C@@H]21)CC4=O,CC50,[6],87.5 µg/mL
same,Selectivity Index,[13],2.7
same,IC50,Hepatitis B virus [27],32.5 µg/mL
